Experimental data as given in ChEMBL document CHEMBL2169835, “Flavonoid dimers as novel, potent antileishmanial agents” (J Med Chem, 2012).

Experiments:
RAW264.7 = assay: Cytotoxicity against mouse RAW264.7 cells after 72 hrs by MTS assay; format: cell-based; conditions: RAW264.7, 72 h
Summary of the method: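 RAW 264.7 murine macrophage line was plated at 1 × 10^4 cells per well in supplemented DMEM. Cells received a graded compound series for 72 h at 37 °C, 5% CO2, with a maximum of 1% DMSO. Viability was measured by MTS with PMS coupling at OD 490 nm, as percent of untreated control. The IC50 was the concentration reducing OD by half, given as mean ± SEM, N = 1–4.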

Leishmania donovani [1] = assay: Antimicrobial activity against pentamidine-resistant Leishmania donovani AG83PentR50 promastigote assessed as inhibition of parasite growth after 72 hrs by MTS assay; format: functional, organism-based; conditions: AG83PentR50, 72 h
Summary of the method: (§1)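 Promastigotes were grown in Schneider's medium pH 6.9 with 10% heat-inactivated FBS at 27 °C, seeded at 1 × 10^5 per well, and exposed to serial concentrations for 72 h at 27 °C. Compounds were in DMSO (≤1% final) or water. MTS:PMS (20:1) was added for 4 h, then OD490 was read. Survival was % of untreated control; IC50 = concentration halving OD; N = 1−4.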

Leishmania donovani [2] = assay: Antimicrobial activity against SSG-resistant Leishmania donovani 39 promastigote assessed as inhibition of parasite growth after 72 hrs by MTS assay; format: functional, organism-based; conditions: Leishmania donovani, 39, 72 h; summary of the method: as §1
Leishmania donovani [3] = assay: Antimicrobial activity against wild-type Leishmania donovani AG83 promastigote assessed as inhibition of parasite growth after 72 hrs by MTS assay; format: functional, organism-based; conditions: AG83, 72 h
Summary of the method: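 Promastigotes were grown in Schneider's medium pH 6.9 with 10% heat-inactivated FBS at 27 °C, seeded at 1 × 10^5 per well, and exposed to serial concentrations for 72 h at 27 °C. Compounds were in DMSO (≤1% final) or water. MTS:PMS (20:1) was added for 4 h, then OD490 was read.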

SMILES	IC50 (RAW264.7) [µM]	IC50 (Leishmania donovani [1]) [µM]	IC50 (Leishmania donovani [2]) [µM]	IC50 (Leishmania donovani [3]) [µM]
Cc1ccc2oc(-c3ccc(OCCOCCOCCOCCOc4ccc(-c5cc(=O)c6cc(C)ccc6o5)cc4)cc3)cc(=O)c2c1	> 100	> 24	> 24	> 24
O=c1cc(-c2ccc(OCCOCCOCCOc3ccc(-c4cc(=O)c5ccccc5o4)cc3)cc2)oc2ccccc12	> 95	> 24	> 24	> 24
Cc1ccc2oc(-c3ccc(OCCOCCOCCOCCOCCOCCOc4ccc(-c5cc(=O)c6cc(C)ccc6o5)cc4)cc3)cc(=O)c2c1	> 100	> 24	3.6	2.2
O=c1cc(-c2ccc(OCCOCCN(CCOCCOc3ccc(-c4cc(=O)c5ccccc5o4)cc3)Cc3ccccc3)cc2)oc2ccccc12	> 79		12.3	8.4
O=c1cc(-c2ccc(OCCOCCOCCOCCOCCOc3ccc(-c4cc(=O)c5ccc(F)cc5o4)cc3)cc2)oc2cc(F)ccc12	> 100	3.7	4.8	4.1
O=c1cc(-c2ccc(OCCOCCOCCOCCOCCOCCOc3ccc(-c4cc(=O)c5ccc(F)cc5o4)cc3)cc2)oc2cc(F)ccc12	7.8	4.6	4.2	4.2
O=c1cc(-c2ccc(OCCOCCOCCOCCOCCOCCOCCOCCOc3ccc(-c4cc(=O)c5ccccc5o4)cc3)cc2)oc2ccccc12	4.4	6	4.6	5
O=c1cc(-c2ccc(OCCOCCN(CCOCCOc3ccc(-c4cc(=O)c5ccccc5o4)cc3)Cc3ccc(C(F)(F)F)cc3)cc2)oc2ccccc12				14.1
O=c1cc(-c2ccc(OCCOCCOCCOCCOc3ccc(-c4cc(=O)c5ccccc5o4)cc3)cc2)oc2ccccc12	> 100	> 24	> 24	> 24
O=c1cc(-c2ccc(OCCOCCN(CCOCCOc3ccc(-c4cc(=O)c5ccccc5o4)cc3)Cc3ccnc4ccccc34)cc2)oc2ccccc12				20.4
CCc1ccc2oc(-c3ccc(OCCOCCOCCOCCOCCOCCOc4ccc(-c5cc(=O)c6cc(CC)ccc6o5)cc4)cc3)cc(=O)c2c1	5.5	3.3	2.5	3.1
CCc1ccc2oc(-c3ccc(OCCOCCOCCOCCOCCOc4ccc(-c5cc(=O)c6cc(CC)ccc6o5)cc4)cc3)cc(=O)c2c1	> 200	6.3	4.6	4.7
O=c1cc(-c2ccc(OCCOCCN(CCOCCOc3ccc(-c4cc(=O)c5ccccc5o4)cc3)Cc3ccc([N+](=O)[O-])cc3)cc2)oc2ccccc12	70.3		> 100	> 100
O=c1cc(-c2ccc(OCCOCCOCCOCCOCCOCCOCCOc3ccc(-c4cc(=O)c5ccccc5o4)cc3)cc2)oc2ccccc12	4.8	7.3	10.3	6.2
O=c1cc(-c2ccc(OCCOCCN(CCOCCOc3ccc(-c4cc(=O)c5ccccc5o4)cc3)Cc3cccc(F)c3)cc2)oc2ccccc12				> 100
O=c1cc(-c2ccc(OCCOCCOc3ccc(-c4cc(=O)c5ccccc5o4)cc3)cc2)oc2ccccc12	> 100	> 24	> 24	> 24
Cc1c(-c2ccc(OCCOCCOCCOCCOc3ccc(-c4oc5ccccc5c(=O)c4C)cc3)cc2)oc2ccccc2c1=O	8.1	> 20	> 19	6.9
O=c1cc(-c2ccc(OCCOCCN(CCOCCOc3ccc(-c4cc(=O)c5ccccc5o4)cc3)Cc3ccc(F)cc3)cc2)oc2ccccc12				> 100
O=c1cc(-c2ccc(OCCOCCOCCOCCOCCOc3ccc(-c4cc(=O)c5ccccc5o4)cc3)cc2)oc2ccccc12	8.9	10.4	7.8	5.3

SMILES	IC50 (RAW264.7) [µM]	IC50 (Leishmania donovani [1]) [µM]	IC50 (Leishmania donovani [2]) [µM]	IC50 (Leishmania donovani [3]) [µM]
O=c1cc(-c2ccc(OCCOCCOCCOCCOc3ccc(-c4cc(=O)c5c(O)cccc5o4)cc3)cc2)oc2cccc(O)c12			> 24	> 24
O=c1cc(-c2ccc(OCCOCCOCCOCCOCCOCCOc3ccc(-c4cc(=O)c5c(O)cc(O)cc5o4)cc3)cc2)oc2cc(O)cc(O)c12		11.8	1.4	> 24
Cc1ccc2c(=O)cc(-c3ccc(OCCOCCOCCOCCOCCOc4ccc(-c5cc(=O)c6ccc(C)cc6o5)cc4)cc3)oc2c1	> 80	3.8	7.9	4.4
O=c1cc(-c2ccc(OCCOCCN(CCCc3ccccc3)CCOCCOc3ccc(-c4cc(=O)c5ccccc5o4)cc3)cc2)oc2ccccc12	85		18.4	8.9
CCc1ccc2oc(-c3ccc(OCCOCCOCCOCCOc4ccc(-c5cc(=O)c6cc(CC)ccc6o5)cc4)cc3)cc(=O)c2c1	> 100	> 24	> 24	> 24
O=c1cc(-c2ccc(OCCOCCN(CCO)CCOCCOc3ccc(-c4cc(=O)c5ccccc5o4)cc3)cc2)oc2ccccc12	6.4		7.2	3.2
Cc1ccc(S(=O)(=O)N(CCOCCOc2ccc(-c3cc(=O)c4ccccc4o3)cc2)CCOCCOc2ccc(-c3cc(=O)c4ccccc4o3)cc2)cc1	> 100		> 100	100
O=c1cc(-c2ccc(OCCOCCOCCOCCOc3ccc(-c4cc(=O)c5c(O)cc(O)cc5o4)cc3)cc2)oc2cc(O)cc(O)c12	> 200	3.1	1.9	2.2
COC(=O)c1ccc(CN(CCOCCOc2ccc(-c3cc(=O)c4ccccc4o3)cc2)CCOCCOc2ccc(-c3cc(=O)c4ccccc4o3)cc2)cc1	45.7		> 100	> 100
O=c1cc(-c2ccc(OCCOCCOCCOc3ccc(-c4cc(=O)c5c(O)cc(O)cc5o4)cc3)cc2)oc2cc(O)cc(O)c12	> 200	6.7	2.7	5.6
Cc1ccc2c(=O)cc(-c3ccc(OCCOCCOCCOCCOc4ccc(-c5cc(=O)c6ccc(C)cc6o5)cc4)cc3)oc2c1	88.6	> 24	> 24	> 24
O=c1cc(-c2ccc(OCCOCCOCCOCCOCCOc3ccc(-c4cc(=O)c5c(O)cc(O)cc5o4)cc3)cc2)oc2cc(O)cc(O)c12	> 200	2.6	1.8	2.3
O=c1cc(-c2ccc(OCCOCCN(CCOCCOc3ccc(-c4cc(=O)c5ccccc5o4)cc3)Cc3cc(F)c(F)c(F)c3)cc2)oc2ccccc12				33.3
CS(=O)(=O)N(CCOCCOc1ccc(-c2cc(=O)c3ccccc3o2)cc1)CCOCCOc1ccc(-c2cc(=O)c3ccccc3o2)cc1	96		0.9	0.75
CCN(CCOCCOc1ccc(-c2cc(=O)c3ccccc3o2)cc1)CCOCCOc1ccc(-c2cc(=O)c3ccccc3o2)cc1	8.3		5.5	3.2
CCOC(=O)CCN(CCOCCOc1ccc(-c2cc(=O)c3ccccc3o2)cc1)CCOCCOc1ccc(-c2cc(=O)c3ccccc3o2)cc1	16		6.6	3.8
O=c1c(O)c(-c2ccc(OCCOCCOCCOCCOc3ccc(-c4oc5ccccc5c(=O)c4O)cc3)cc2)oc2ccccc12			> 24	> 24
O=c1cc(-c2ccc(OCCOCCN(CCOCCOc3ccc(-c4cc(=O)c5ccccc5o4)cc3)Cc3ccccc3F)cc2)oc2ccccc12				> 100
